{"source": "ChEMBL document CHEMBL4513216", "about": "“Probing the Open Global Health Chemical Diversity Library for Multistage-Active Starting Points for Next-Generation Antimalarials” (ACS Infect Dis, 2020)"}
{"assay": "Toxicity liver stage against HepG2, at 10uM", "assay_type": "cell-based", "parameters": "test concentration 10 uM, cell line HepG2-A16-CD81EGFP", "settings": "human, HepG2-A16-CD81EGFP cells; read-out: INHIBITION", "in_short": "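Uninfected HepG2-A16-CD81EGFP cells, 3 × 10^3 per well, 1536-well, plated on prespotted compound at 10 μM final, parasite-free screening media added to match infected plates; puromycin 10 μM positive, DMSO 0.5% negative; run in parallel with 48 h PbLuc assay at 37 °C, 5% CO2; viability by CellTiter-Glo luminescence, normalized to controls.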", "units": {"cytotoxicity at 10 µM": "%"}}
{"smiles": "CNc1cc(-c2cc(OC)c(OC)c(OC)c2)ncn1", "cytotoxicity at 10 µM": -11.8}
{"smiles": "c1coc(-c2nnc([C@H]3CCN(Cc4ccc5c(c4)OCO5)C3)o2)c1", "cytotoxicity at 10 µM": -0.0837}
{"smiles": "F[C@@H]1CN(CC2CC2)C[C@@H]1OCc1nc2ncccc2[nH]1", "cytotoxicity at 10 µM": 5.52}
{"smiles": "CC(=O)N1N=C(c2ccccc2)OC1C(=O)NCC(=O)OC(C)(C)C", "note": "(stereo unspecified)", "cytotoxicity at 10 µM": -0.376}
{"smiles": "O=C(CCc1ccccc1Br)N1CC(S(=O)(=O)C2CCCCC2)C1", "cytotoxicity at 10 µM": -1.36}
{"smiles": "O=C(c1cccs1)N1CCc2nnc(COc3cncnc3)n2CC1", "cytotoxicity at 10 µM": 8.13}
{"smiles": "CC(=O)N1CCCn2c(nc(CNS(=O)(=O)C3CC3)cc2=O)C1", "cytotoxicity at 10 µM": 2.71}
{"smiles": "O=C(NCCN1CCCC1)c1ccc2c(-c3nccs3)noc2c1", "cytotoxicity at 10 µM": -2.79}
{"smiles": "CN(C)S(=O)(=O)N1CCC2(CC1)CC(OCC1CC1)CO2", "note": "(stereo unspecified)", "cytotoxicity at 10 µM": -2.37}
{"smiles": "Cc1noc([C@@]23CCO[C@@H]2CCN(C(=O)c2c(C)noc2C)C3)n1", "cytotoxicity at 10 µM": 8.4}
{"smiles": "CC/N=c1\\nc(NCC)nc2n1C(O)(Nc1cccc(C)c1C)CS2", "note": "(stereo unspecified)", "cytotoxicity at 10 µM": 11.5}
{"smiles": "COc1cccc(NC(=O)Cn2cc(-c3ccccc3)ncc2=O)c1", "cytotoxicity at 10 µM": -0.0638}
{"smiles": "O=C([C@H]1C[C@H]2OCC[C@H]2N(C(=O)C2CCOCC2)C1)N1CCCCO1", "cytotoxicity at 10 µM": -8.28}
{"smiles": "CCOC(=O)c1sc(NC(=O)CCCC(=O)O)c(C#N)c1C", "cytotoxicity at 10 µM": 11.6}
{"smiles": "COC(=O)CNC(=O)c1cc(-c2ccccc2)nc2ncnn12", "cytotoxicity at 10 µM": -5.07}
{"smiles": "CCC(C)NC(=O)c1cc(S(=O)(=O)N2CCCC2)c(C)s1", "note": "(stereo unspecified)", "cytotoxicity at 10 µM": -2.6}
{"smiles": "CC(C)C(=O)NCCc1nc(-c2ccncc2)n[nH]1", "cytotoxicity at 10 µM": 7.78}
{"smiles": "CO[C@@H]1CCC[C@@H](NC(=O)c2cccc(F)c2)[C@H]1O", "cytotoxicity at 10 µM": 1.65}
{"smiles": "COc1cc(C(=O)NC(C)(C)CN2CCN(C)CC2)c2ccccc2n1", "cytotoxicity at 10 µM": -1.41}
{"smiles": "Cc1nc(Nc2nnc(C)s2)cc(C2CCCN2C2CCCC2)n1", "note": "(stereo unspecified)", "cytotoxicity at 10 µM": -16.7}
{"smiles": "CC(=O)N1CCC(N2CC(Cc3nccc4ccn(C)c34)C2)CC1", "cytotoxicity at 10 µM": 17.7}
{"smiles": "CC1(C(=O)N2CCOCC2)CN(Cc2ncc[nH]2)CCO1", "note": "(stereo unspecified)", "cytotoxicity at 10 µM": -11.3}
{"smiles": "CN(Cc1ccc(F)cc1)CC1(O)CCN(C(=O)c2ccncc2)C1", "note": "(stereo unspecified)", "cytotoxicity at 10 µM": -2.25}
{"smiles": "Cc1nc(O)c2nnn(C[C@H]3CCCN3C(=O)c3ccccc3F)c2n1", "cytotoxicity at 10 µM": -20.4}
{"smiles": "COc1cccc(CNC(=O)c2ccccc2-n2cnc(CN)c2)c1", "cytotoxicity at 10 µM": -17}
{"smiles": "O=C(N[C@@H]1CN(Cc2ccc3[nH]ccc3c2)C[C@H]1O)c1cscn1", "cytotoxicity at 10 µM": -7.11}
{"smiles": "O=S(=O)(c1cccc(F)c1)N1CCCCC1c1ccn[nH]1", "note": "(stereo unspecified)", "cytotoxicity at 10 µM": 0.692}
{"smiles": "Cn1ccc2ccnc(CC3CN(C(=O)C4CCC(F)(F)CC4)C3)c21", "cytotoxicity at 10 µM": -2.78}
{"smiles": "CN1CC(=O)N(c2ccccc2)Cc2c(NC3CC3)ncnc21", "cytotoxicity at 10 µM": 6.86}
{"smiles": "O=C1CC2(CCN(C(=O)C3CCCCC3)C2)Nc2ccccc2N1", "note": "(stereo unspecified)", "cytotoxicity at 10 µM": 9.13}
{"smiles": "Cn1nc(C2CCCN2)c2c(C(=O)NCC(F)(F)F)cc(C3CC3)nc21", "note": "(stereo unspecified)", "cytotoxicity at 10 µM": 13.1}
{"smiles": "CS(=O)(=O)N1CC2(CCCN(C3COC3)C2)Cc2ccccc21", "note": "(stereo unspecified)", "cytotoxicity at 10 µM": 5.15}
{"smiles": "CC(NC(C)(C)CN)c1ccccc1", "note": "(stereo unspecified)", "cytotoxicity at 10 µM": 2.62}
{"smiles": "Cn1ccc(CS(=O)(=O)Cc2ccccc2)cc1=O", "cytotoxicity at 10 µM": 6.02}
{"smiles": "Cn1ccnc1S(=O)(=O)C(C(=O)N1CCCCC1)c1ccccc1", "note": "(stereo unspecified)", "cytotoxicity at 10 µM": 24.5}
{"smiles": "CC(NCCn1cccn1)c1ccccc1F", "note": "(stereo unspecified)", "cytotoxicity at 10 µM": -3.21}
{"smiles": "Cc1nc(-c2cc(C(=O)O)co2)cs1", "cytotoxicity at 10 µM": 3.39}
{"smiles": "CC(C)CCNC(=O)NC(C)c1nncn1C", "note": "(stereo unspecified)", "cytotoxicity at 10 µM": -9.9}
{"smiles": "CC(CNC(=O)c1ccncc1F)Oc1ccc(F)cc1", "note": "(stereo unspecified)", "cytotoxicity at 10 µM": 0.0383}
{"smiles": "O=C(NCc1nncn1C1CC1)C1(c2cccc(F)c2)CCOCC1", "cytotoxicity at 10 µM": -2.07}
{"smiles": "Cc1cc(C(=O)NCC2CCCO2)c(C)n1-c1cccnc1", "note": "(stereo unspecified)", "cytotoxicity at 10 µM": 4.95}
{"smiles": "CCc1nsc(N2CCC3(CC2)OCCO3)n1", "cytotoxicity at 10 µM": 2.24}
{"smiles": "CCNC(=O)NCc1cnn(-c2ccc(F)cc2F)c1", "cytotoxicity at 10 µM": -6.52}
{"smiles": "O=C(CNCC1CCCN1c1cccnn1)NCCc1cccs1", "note": "(stereo unspecified)", "cytotoxicity at 10 µM": -6.84}
{"smiles": "Cc1ccc(N2CCCC(N(C)Cc3nnc(C4CC4)o3)C2)nn1", "note": "(stereo unspecified)", "cytotoxicity at 10 µM": 6.2}
{"smiles": "CS(=O)(=O)CCCNC(=O)C1(c2cccc(Cl)c2)CC1", "cytotoxicity at 10 µM": -2.26}
{"smiles": "Cn1cc(Br)c(=O)c(NS(=O)(=O)c2ccc3c(c2)CCC3)c1", "cytotoxicity at 10 µM": -3.47}
{"smiles": "CCC(=O)NCC(c1ccc(SC)cc1)N1CCc2sccc2C1", "note": "(stereo unspecified)", "cytotoxicity at 10 µM": 4.05}
{"smiles": "CCc1ccc(C(=O)N2CCC(c3nncn3CC)CC2)o1", "cytotoxicity at 10 µM": 3.14}
{"smiles": "Cc1cc(C)cc(OCCN(C)Cc2cscn2)c1", "cytotoxicity at 10 µM": 6.56}
{"smiles": "CCC(NCc1ccccc1C)c1ccccc1OCC(=O)NC", "note": "(stereo unspecified)", "cytotoxicity at 10 µM": 16.9}
{"smiles": "NC(=O)CN(Cc1ccc(Br)cc1)C(=O)c1ccccn1", "cytotoxicity at 10 µM": 6.85}
{"smiles": "CN(C(=O)Cc1coc(-c2cccs2)n1)C1(C#N)CCC1", "cytotoxicity at 10 µM": 6.52}
{"smiles": "Cc1cccnc1NC(=O)NC(CCO)C(C)(C)C", "note": "(stereo unspecified)", "cytotoxicity at 10 µM": 2.3}
{"smiles": "CCc1nc(CNC2CCN(S(C)(=O)=O)CC2)cs1", "cytotoxicity at 10 µM": 0.684}
{"smiles": "COCCC(=O)NCCCOC1CCCc2ccccc21", "note": "(stereo unspecified)", "cytotoxicity at 10 µM": -6.87}
